The text below walks through data of ChEMBL document CHEMBL1143805, “Synthesis and antimicrobial activities of some novel 1,2,4-triazolo[3,4-b]-1,3,4-thiadiazoles and 1,2,4-triazolo[3,4-b]-1,3,4-thiadiazines carrying thioalkyl and sulphonyl phenoxy moieties” (2007).

Values after ≈ are worked out from the molar mass of the structure shown.

The subject of experiment [1] is Escherichia coli. The experiment can be described thus: Antibacterial activity against Escherichia coli ATCC 25922. Type of experiment: functional. To be noted: for MIC: Escherichia coli, ATCC 25922. In outline:
(§1)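 MIC by serial dilution in Mueller-Hinton broth tubes, pH adjusted to 5.0 with phosphate buffer. A standardized bacterial suspension was inoculated and incubated 16-18 h at 37 °C, and MIC was read as the lowest concentration with no visible growth. Zones were also measured in agar wells on seeded plates, with compounds in DMSO and a DMSO control, triplicate plates, 37 °C for 3-4 days.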

Experiment [2] concerns Staphylococcus aureus. As to the kind of experiment: Antibacterial activity against Staphylococcus aureus ATCC 25923. Type of experiment: functional. As to conditions: for MIC: Staphylococcus aureus, ATCC 25923. Put shortly: as §1
Experiment [3] has as its system Pseudomonas aeruginosa. As to the kind of experiment: Antibacterial activity against Pseudomonas aeruginosa ATCC 27853. Type of experiment: functional. As to conditions: for MIC: Pseudomonas aeruginosa, ATCC 27853. Put shortly: as §1
The test system of experiment [4] is Klebsiella pneumoniae. The experiment can be described thus: Antibacterial activity against Klebsiella pneumoniae. Type of experiment: functional. To be noted: for MIC: Klebsiella pneumoniae. Put shortly:
as §1

Experiment [5] concerns Aspergillus flavus. The experiment can be described thus: Antifungal activity against Aspergillus flavus NCIM 524. Type of experiment: functional. As to conditions: for MIC: Aspergillus flavus, NCIM 524. In outline: (§2)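 Agar-well diffusion on Sabouraud agar at pH 5.7. Plates were lawned with a saline spore suspension (one loopful in 3 ml), decanted and dried 1 h at 37 °C. Compounds in DMSO went into punched wells, with a DMSO solvent control. Plates were run in triplicate and kept at 37 °C for 3-4 days, with inhibition-zone diameter as read-out.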

Experiment [6] deals with Aspergillus fumigatus. The experiment can be described thus: Antifungal activity against Aspergillus fumigatus NCIM 902. Type of experiment: functional. To be noted: for MIC: Aspergillus fumigatus, NCIM 902.
For experiment [7], the system named is Talaromyces marneffei. The experiment can be described thus: Antifungal activity against Penicillium marneffei. To be noted: for MIC: Talaromyces marneffei. Type of experiment: functional. In outline: as §2
The subject of experiment [8] is Trichophyton benhamiae. The experiment can be described thus: Antifungal activity against Trichophyton mentagrophytes. As to conditions: for MIC: Trichophyton benhamiae. Type of experiment: functional, Arthroderma benhamiae. Put shortly: as §2

For the compound `CS(=O)(=O)c1ccc(OCc2nnc3n2N=C(c2ccc(Cl)cc2Cl)CS3)cc1`, the “inhibition zone (IZ)” value in experiment [1], in experiment [2], in experiment [3], in experiment [4], in experiment [5] and in experiment [6] was 11 mm throughout. In addition, the “inhibition zone (IZ)” value in experiment [7] is recorded as less than 10 mm; in experiment [8], 11 mm. Also, the minimal inhibitory concentration (MIC) in experiment [1], in experiment [2], in experiment [3], in experiment [4], in experiment [5] and in experiment [6] was 12.5 mg/L (≈ 26.6 µM) each time. The results for the MIC in experiment [7] and in experiment [8] were 25 mg/L (≈ 53.3 µM) and 12.5 mg/L (≈ 26.6 µM), respectively.
Consider `CS(=O)(=O)c1ccc(OCc2nnc3n2N=C(c2ccc(O)c(C(N)=O)c2)CS3)cc1`, for which the “inhibition zone (IZ)” value in experiment [1], in experiment [2], in experiment [3], in experiment [4], in experiment [5] and in experiment [6] was 11 mm in each case. In addition, the “inhibition zone (IZ)” value was less than 10 mm in experiment [7] and 11 mm in experiment [8]. Besides, the MIC in experiment [1], in experiment [2], in experiment [3], in experiment [4], in experiment [5] and in experiment [6] was 12.5 mg/L (≈ 27.2 µM) each time. For the same compound, the MIC is 25 mg/L (≈ 54.4 µM) in experiment [7] and 12.5 mg/L (≈ 27.2 µM) in experiment [8].

A word on the MIC: it is the smallest concentration in the dilution series that meets the test's criterion for growth inhibition. Read a high MIC as a less susceptible organism.
